Laboratory results as given in ChEMBL document CHEMBL1144339, “Synthesis and activity of oleanolic acid derivatives, a novel class of inhibitors of osteoclast formation” (2005).

System: Osteoclast-like
Assay: Percent inhibition of tartrate resistant acid phosphatase positive osteoclast like multinucleated cells formation by 1-alpha, 25-dihydroxy vitamin D3 in mouse bone marrow cells
Type: functional
Design: concentration or dose not given beside the values
Method in brief: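 Run as a co-culture assay. Formation of osteoclast-like multinucleated cells was induced with 1α,25-dihydroxy vitamin D₃.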

| Compound | Inhibition [%] |
| --- | --- |
| CCC(C)C(NC(=O)[C@]12CCC(C)(C)C[C@H]1C1=CC[C@@H]3[C@@]4(C)CC[C@H](O)C(C)(C)C4CC[C@@]3(C)[C@]1(C)CC2)C(=O)O (stereo partly specified) | 53.5 |
| CC(C)C(NC(=O)[C@]12CCC(C)(C)C[C@H]1C1=CC[C@@H]3[C@@]4(C)CC[C@H](O)C(C)(C)C4CC[C@@]3(C)[C@]1(C)CC2)C(=O)O (stereo partly specified) | 41.3 |
| CC(NC(=O)[C@]12CCC(C)(C)C[C@H]1C1=CC[C@@H]3[C@@]4(C)CC[C@H](O)C(C)(C)C4CC[C@@]3(C)[C@]1(C)CC2)C(=O)O (stereo partly specified) | 87.8 |
| CC1(C)CC[C@]2(C(=O)O)CC[C@]3(C)C(=CC[C@@H]4[C@@]5(C)CC[C@H](O)C(C)(C)C5CC[C@]43C)[C@@H]2C1 (stereo partly specified) | 27.6 |
| CC1(C)CC[C@]2(C(=O)N3CCCC3C(=O)O)CC[C@]3(C)C(=CC[C@@H]4[C@@]5(C)CC[C@H](O)C(C)(C)C5CC[C@]43C)[C@@H]2C1 (stereo partly specified) | 21 |
| CC1(C)CC[C@]2(C(=O)N3CCCC3C(=O)O)CC[C@]3(C)C(=CC(=O)[C@@H]4[C@@]5(C)CC[C@H](O)C(C)(C)C5CC[C@]43C)[C@@H]2C1 (stereo partly specified) | 40.3 |
| CC1(C)CC[C@]2(C(=O)NC(Cc3ccccc3)C(=O)O)CC[C@]3(C)C(=CC[C@@H]4[C@@]5(C)CC[C@H](O)C(C)(C)C5CC[C@]43C)[C@@H]2C1 (stereo partly specified) | 16.3 |
| CC1(C)CC[C@]2(C(=O)O)CC[C@]3(C)C(=CC(=O)[C@@H]4[C@@]5(C)CC[C@H](O)C(C)(C)C5CC[C@]43C)[C@@H]2C1 (stereo partly specified) | 38.5 |
| CC(C)C(NC(=O)[C@]12CCC(C)(C)C[C@H]1C1=CC(=O)[C@@H]3[C@@]4(C)CC[C@H](O)C(C)(C)C4CC[C@@]3(C)[C@]1(C)CC2)C(=O)O (stereo partly specified) | 59 |
| CCC(C)C(NC(=O)[C@]12CCC(C)(C)C[C@H]1C1=CC(=O)[C@@H]3[C@@]4(C)CC[C@H](O)C(C)(C)C4CC[C@@]3(C)[C@]1(C)CC2)C(=O)O (stereo partly specified) | 62 |
| CC1(C)CC[C@]2(C(=O)NCC(=O)O)CC[C@]3(C)C(=CC(=O)[C@@H]4[C@@]5(C)CC[C@H](O)C(C)(C)C5CC[C@]43C)[C@@H]2C1 (stereo partly specified) | 83.3 |
| CC1(C)CC[C@]2(C(=O)NC(Cc3ccccc3)C(=O)O)CC[C@]3(C)C(=CC(=O)[C@@H]4[C@@]5(C)CC[C@H](O)C(C)(C)C5CC[C@]43C)[C@@H]2C1 (stereo partly specified) | 36.5 |
| CC(C)CC(NC(=O)[C@]12CCC(C)(C)C[C@H]1C1=CC[C@@H]3[C@@]4(C)CC[C@H](O)C(C)(C)C4CC[C@@]3(C)[C@]1(C)CC2)C(=O)O (stereo partly specified) | 51.2 |
| CC(NC(=O)[C@]12CCC(C)(C)C[C@H]1C1=CC(=O)[C@@H]3[C@@]4(C)CC[C@H](O)C(C)(C)C4CC[C@@]3(C)[C@]1(C)CC2)C(=O)O (stereo partly specified) | 76.3 |
| CC(C)CC(NC(=O)[C@]12CCC(C)(C)C[C@H]1C1=CC(=O)[C@@H]3[C@@]4(C)CC[C@H](O)C(C)(C)C4CC[C@@]3(C)[C@]1(C)CC2)C(=O)O (stereo partly specified) | 69.5 |
| CC1(C)CC[C@]2(C(=O)NCC(=O)O)CC[C@]3(C)C(=CC[C@@H]4[C@@]5(C)CC[C@H](O)C(C)(C)[C@@H]5CC[C@]43C)[C@@H]2C1 | 61.5 |
